# Active and inactive are the calls of the source. The rule behind the calls is not given here.
# Experiments:
# Mus musculus [1] = experiment: Potentiation of acetone-induced cold allodynic response in Swiss CD-1 mouse chronic constriction injury model applied topically 20 mins prior to acetone-challenge measured for 7 to 9 mins post acetone-challenge; type: functional, organism-based
# Summary of the method: (§1)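 Male Swiss CD1 mice (30–35 g) with sciatic nerve chronic constriction injury under xylazine/ketamine i.p. Day 14: 50 µl of compound at 20% w/v in absolute ethanol applied topically to the operated paw (vehicle: ethanol). After 20 min, acetone applied. Brisk paw withdrawals counted in three 2-min windows about 5 min apart, as totals and per phase. n = 6 per group.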
# F11 [2] = experiment: Agonist activity at TRPM8 in differentiated rat/mouse F11 cells assessed as increase in intracellular Ca2+ level at 1 to 300 uM measured after 1 to 15 seconds by Fura-2-AM based fluorescence assay; type: cell-based
# Summary of the method: (§2)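 In differentiated F11 cells, L-menthol was perfused for 20 s at 1–300 µM in Normal Krebs, pH 7.4, room temperature. Fura-2 340/380 ratio was imaged every 3 s as F/F0. EC50 came from a fit to y = max/(1 + x/EC50)^n. Mean ± SEM of 23–28 determinations over at least 3 sessions.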
# Mus musculus [3] = experiment: Potentiation of acetone-induced cold allodynic response in Swiss CD-1 mouse chronic constriction injury model applied topically 20 mins prior to acetone-challenge measured for 14 to 16 mins post acetone-challenge; type: functional, organism-based; summary of the method: as §1
# F11 [4] = experiment: Agonist activity at TRPM8 in differentiated rat/mouse F11 cells assessed as effect on intracellular Ca2+ level at 100 uM by Fura-2-AM based fluorescence assay in presence of TRPM8 antagonist BCTC; type: cell-based
# Summary of the method: (§3)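 Fura-2 ratiometric Ca2+ imaging in F11 cells differentiated ≥72 h in medium with 2% FBS and retinoic acid, on poly-L-lysine coverslips, at room temperature in Normal Krebs (mM: NaCl 160, KCl 5.5, CaCl2 1.5, MgSO4 1.2, HEPES 10, glucose 10, pH 7.4). Menthol 100 µM perfused alone, with BCTC co-perfusion, or in Ca2+-free solution plus 1 mM EDTA. Peak F/F0 quantified.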
# Mus musculus [5] = experiment: Potentiation of acetone-induced cold allodynic response in Swiss CD-1 mouse chronic constriction injury model applied topically 20 mins prior to acetone-challenge measured up to 2 mins post acetone-challenge; type: functional, organism-based; summary of the method: as §1
# [6] = (§4) Agonist activity at TRPM8 in differentiated rat/mouse F11 cells assessed as increase in intracellular Ca2+ level measured after 20 seconds by Fura-2-AM based fluorescence assay; type: cell-based; summary of the method: as §2
# F11 [7] = experiment: as §4; type: cell-based; summary of the method: as §2
# F11 [8] = experiment: Agonist activity at TRPM8 in differentiated rat/mouse F11 cells at 100 uM treated in Ca2+-free solution by Fura-2-AM based fluorescence assay; type: cell-based; summary of the method: as §3
# F11 [9] = experiment: Agonist activity at TRPM8 in differentiated rat/mouse F11 cells assessed as increase in intracellular Ca2+ level at 0.3 to 100 uM by Fura-2-AM based fluorescence assay relative to menthol; type: cell-based
# Summary of the method: (§5)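 Differentiated F11 cells (≥72 h in 2% FBS plus retinoic acid) in Normal Krebs, pH 7.4, room temperature. Compounds perfused over the stated ranges. Fura-2 340/380 nm ratio read every 3 s after background correction. Peak F/F0 normalized to the maximal menthol response for efficacy. For potency, F/F0 was normalized to each compound's own maximum and fitted to y = max/(1 + […])^n.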
# [10] = (§6) Agonist activity at TRPM8 in differentiated rat/mouse F11 cells assessed as increase in intracellular Ca2+ level by Fura-2-AM based fluorescence assay; type: cell-based; summary of the method: as §2
# F11 [11] = experiment: as §6; type: cell-based; summary of the method: as §2
# F11 [12] = experiment: Agonist activity at TRPM8 in differentiated rat/mouse F11 cells assessed as increase in intracellular Ca2+ level at 1 to 100 uM by Fura-2-AM based fluorescence assay relative to menthol; type: cell-based; summary of the method: as §5
# F11 [13] = experiment: Agonist activity at TRPM8 in differentiated rat/mouse F11 cells assessed as increase in intracellular Ca2+ level at 1 to 500 uM by Fura-2-AM based fluorescence assay relative to menthol; type: cell-based; summary of the method: as §5
# Mus musculus [14] = experiment: Potentiation of acetone-induced cold allodynic response in Swiss CD-1 mouse chronic constriction injury model applied topically 20 mins prior to acetone-challenge; type: functional, organism-based; summary of the method: as §1
# F11 [15] = experiment: Agonist activity at TRPM8 in differentiated rat/mouse F11 cells assessed as increase in intracellular Ca2+ level at 10 to 1000 uM by Fura-2-AM based fluorescence assay relative to menthol; type: cell-based; summary of the method: as §5
# F11 [16] = experiment: Agonist activity at TRPM8 in differentiated rat/mouse F11 cells assessed as increase in intracellular Ca2+ level at 0.1 to 300 uM by Fura-2-AM based fluorescence assay relative to menthol; type: cell-based; summary of the method: as §5
# F11 [17] = experiment: Agonist activity at TRPM8 in differentiated rat/mouse F11 cells assessed as increase in intracellular Ca2+ level at 0.01 to 100 uM by Fura-2-AM based fluorescence assay relative to menthol; type: cell-based; summary of the method: as §5
# F11 [18] = experiment: Agonist activity at TRPM8 in differentiated rat/mouse F11 cells assessed as increase in intracellular Ca2+ level at 0.001 to 30 uM by Fura-2-AM based fluorescence assay relative to menthol; type: cell-based; summary of the method: as §5
# F11 [19] = experiment: Agonist activity at TRPM8 in differentiated rat/mouse F11 cells assessed as increase in intracellular Ca2+ level at 0.01 to 30 uM by Fura-2-AM based fluorescence assay relative to menthol; type: cell-based; summary of the method: as §5
Structure (SMILES),Activity (Mus musculus [1]),Activity (Mus musculus [3]),Activity (Mus musculus [5]),EC50 [10] [µM],Activity (F11 [11]),further results
CC(C)[C@@H]1CC[C@@H](C)C[C@H]1O [LEVOMENTHOL],Active,inactive,inactive,–,–,Activity (F11 [2]): Active; Activity (F11 [4]): inactive; EC50 [6]: 23.4 µM; Activity (F11 [7]): Dose-dependent effect; Activity (F11 [8]): inactive
Cc1cc(NCC2CCCCC2)no1,–,–,–,13.9,Dose-dependent effect,Efficacy (F11 [9]): 64%
CCCCNc1ccon1,–,–,–,17.3,Dose-dependent effect,Efficacy (F11 [12]): 69%
Cc1cc(NCC(C)C)on1,–,–,–,48.4,Dose-dependent effect,Efficacy (F11 [13]): 36%
Cc1cc(NCc2ccccc2)no1,inactive,inactive,inactive,400,Dose-dependent effect,Activity (Mus musculus [14]): inactive; Efficacy (F11 [15]): 82%
Cc1cc(NCc2ccc([N+](=O)[O-])cc2)no1,–,–,–,18.9,Dose-dependent effect,Efficacy (F11 [16]): 74%
Cc1cc(NCCC(C)C)no1,inactive,inactive,Active,0.5,Dose-dependent effect,Activity (Mus musculus [14]; TDE = time-dependent effect): tde; Efficacy (F11 [17]): 66%
CCCCNc1cc(C)on1,inactive,inactive,Active,3.6,Dose-dependent effect,Activity (Mus musculus [14]): inactive; Efficacy (F11 [17]): 89%
Cc1cc(NC(C)C)no1,inactive,inactive,Active,0.1,Dose-dependent effect,Activity (Mus musculus [14]; TDE = time-dependent effect): tde; Efficacy (F11 [18]): 53%
CC(C)CNc1ccon1,–,–,–,13.2,Dose-dependent effect,Efficacy (F11 [12]): 72%
Cc1cc(NCC(C)C)no1,inactive,inactive,Active,0.16,Dose-dependent effect,Activity (Mus musculus [14]; TDE = time-dependent effect): tde; Efficacy (F11 [19]): 58%
CCCCNc1cc(C)no1,–,–,–,100,Dose-dependent effect,Efficacy (F11 [15]): 32%
Cc1cc(NCc2ccccc2[N+](=O)[O-])no1,–,–,–,12,Dose-dependent effect,Efficacy (F11 [16]): 66%
